Structures are written as SMILES. Active and inactive are the calls of the source. The calls are words filed in the database; no cut-off is given here.

Test [1] addresses Poly [ADP-ribose] polymerase 1 (Homo sapiens, UniProt P09874). The test can be described thus: Inhibition of PARP1 (unknown origin) after 15 mins by fluorometric analysis.
The subject of test [2] is YCC-3/D. The test can be described thus: Potentiation of cisplatin-induced cytotoxicity against human YCC-3/D cells assessed as reduction in cisplatin IC50 at 50 uM incubated for 8 hrs prior to cisplatin-addition measured after 36 hrs by MTS assay. Format: functional, cell-based. The method in brief:
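Pretreatment format: cells seeded at 2500 cells/well, incubated overnight at 37 °C/5% CO2, exposed to PARP-1 inhibitor at 50 µM for 8 h. Inhibitor medium removed, cisplatin added over a concentration series for 36 h. MTS added for 2 h at 37 °C, absorbance read at 490 nm. Triplicate; cisplatin IC50 from % growth inhibition vs cisplatin concentration.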

For the next test, the system named is YCC-3. The test can be described thus: Potentiation of cisplatin-induced cytotoxicity against human YCC-3 cells assessed as reduction in cisplatin IC50 at 50 uM incubated for 8 hrs prior to cisplatin-addition measured after 36 hrs by MTS assay. The class given is functional, cell-based.
The test system of test [3] is YCC-3/D. The test can be described thus: Potentiation of cisplatin-induced cytotoxicity against human YCC-3/D cells assessed as reduction in cisplatin IC50 at 50 uM co-treated with cisplatin after 36 hrs by MTS assay. The class given is functional, cell-based.
Test [4] in a line: Cytotoxicity against human YCC-3 cells after 36 hrs by MTS assay. Conditions: YCC-3, 36 h. The class given is cell-based. The method in brief: (§1)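 Cells (YCC-3 parent, or YCC-3/D cisplatin-resistant line kept at 2.5 µg/mL cisplatin) seeded at 5000 cells/well, incubated overnight at 37 °C/5% CO2, then exposed to compound for 36 h. Medium replaced with MTS-containing medium for 2 h at 37 °C, absorbance read at 490 nm. Triplicate; IC50 taken from plot of % growth inhibition vs concentration.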

The nature of test [5]: Cytotoxicity against human YCC-3/D cells after 36 hrs by MTS assay. The class given is cell-based. The method in brief:
as §1

Sequence of Poly [ADP-ribose] polymerase 1 (P09874 whole entry): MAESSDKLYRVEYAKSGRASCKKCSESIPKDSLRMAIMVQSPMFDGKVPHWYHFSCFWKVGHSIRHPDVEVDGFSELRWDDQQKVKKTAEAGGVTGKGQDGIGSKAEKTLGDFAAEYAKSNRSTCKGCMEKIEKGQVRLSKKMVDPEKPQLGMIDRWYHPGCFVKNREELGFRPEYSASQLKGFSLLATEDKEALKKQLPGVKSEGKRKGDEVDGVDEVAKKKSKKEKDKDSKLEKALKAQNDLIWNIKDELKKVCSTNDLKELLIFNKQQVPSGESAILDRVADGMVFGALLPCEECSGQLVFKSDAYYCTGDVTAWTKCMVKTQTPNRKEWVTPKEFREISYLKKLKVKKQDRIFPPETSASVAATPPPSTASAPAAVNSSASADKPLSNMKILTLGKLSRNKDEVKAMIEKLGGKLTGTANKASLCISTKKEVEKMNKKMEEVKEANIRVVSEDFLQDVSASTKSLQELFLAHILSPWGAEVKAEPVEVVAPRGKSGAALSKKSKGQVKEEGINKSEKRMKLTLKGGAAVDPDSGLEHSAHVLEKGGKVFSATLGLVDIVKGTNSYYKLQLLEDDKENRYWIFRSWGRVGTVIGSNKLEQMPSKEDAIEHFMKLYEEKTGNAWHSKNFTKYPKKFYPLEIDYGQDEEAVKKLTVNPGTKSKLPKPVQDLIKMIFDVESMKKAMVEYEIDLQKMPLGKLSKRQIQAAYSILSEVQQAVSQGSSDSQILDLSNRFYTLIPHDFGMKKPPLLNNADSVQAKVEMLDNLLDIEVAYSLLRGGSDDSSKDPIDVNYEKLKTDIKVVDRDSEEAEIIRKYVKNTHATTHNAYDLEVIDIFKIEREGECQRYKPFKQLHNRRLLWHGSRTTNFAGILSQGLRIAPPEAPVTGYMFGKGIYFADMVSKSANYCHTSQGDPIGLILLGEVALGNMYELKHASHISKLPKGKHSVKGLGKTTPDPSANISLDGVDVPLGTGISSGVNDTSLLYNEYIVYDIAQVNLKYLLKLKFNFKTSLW

Regarding `O=c1[nH]c(CCCN2CCC(c3ccc(Cl)cc3)CC2)nc2ccccc12`, in test [1], it took 388 nM to reach half-maximal inhibition (IC50).

As to `O=c1[nH]c(CCCN2CCN(c3ccc(F)cc3)CC2)nc2ccccc12`, the result with YCC-3/D [2] was Active. Also, the outcome with YCC-3 and with YCC-3/D [3] was inactive. Further, the IC50 is greater than 200000 nM in test [4], greater than 200000 nM in test [5] and 77 nM in test [1].

`O=c1[nH]c(CCCN2CCN(c3cccc(Cl)c3)CC2)nc2ccccc12` registered an IC50 in test [1] of 1010 nM.

For `O=c1[nH]c(CCCN2CC=C(c3ccc(F)cc3)CC2)nc2ccccc12`, the IC50 in test [1] turned out to be 304 nM.

Regarding `O=c1[nH]c(CCCN2CCC(c3ccccc3)CC2)nc2ccccc12`, in the test with YCC-3/D [2], the result was Active. Moreover, the outcome in the test with YCC-3 and with YCC-3/D [3] was inactive. Also, the IC50 in test [4] came to 126000 nM; in test [5] it was 96300 nM; in test [1], 79 nM.

For the compound `CCCCc1nc2ccccc2c(=O)[nH]1`, the IC50 in test [1] came to 8890 nM.

The compound `COc1ccccc1N1CCN(CCCc2nc3ccccc3c(=O)[nH]2)CC1` gave an IC50 in test [1] of 189 nM.

(Values after ChEMBL document CHEMBL2375246, “In silico identification of poly(ADP-ribose)polymerase-1 inhibitors and their chemosensitizing effects against cisplatin-resistant human gastric cancer cells” (Bioorg Med Chem Lett, 2013).)
